Compound activity (PubChem)
Most compounds without a hit are left out; they make up all but 3.7% or so of the library.
KCNQ1 pot: potentiators or activators of human KCNQ1 potassium channel. P51787. CHO-K1 KCNQ1, thallium flux FluxOR fluorescence; stronger effect = higher value. B-score at 10 µM. 0.35% of 310,000 active;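 active = fluorescence ratio B-score, a plate-corrected score, at least three library SD, with initial intensity B-score within 5 SD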
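Assay system: CHO-K1 cells stably expressing KCNQ1. Medium: assay buffer for compound exposure, DMSO matched across wells. Timing: 37 °C overnight plating, 90-min dark dye load, 20-min compound pretreatment. Signal: kinetic FluxOR fluorescence, 10 s baseline plus 110 s post-stimulus.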
KCNK3 inh: human KCNK3 channel inhibition, primary screen; B-score at 10 µM; CHO-KCNK3 thallium flux, FluxOR fluorescence; stronger effect = lower value; 0.84% of 340,000 active;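 active = B-score under library mean minus 4 SD, starting fluorescence ratio at most library mean plus 5 SD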;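 also: more negative B-score means stronger inhibition of thallium flux through KCNK3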
KCNQ1 inh: blocks the human KCNQ1 potassium channel | CHO-K1 KCNQ1, FluxOR thallium flux fluorescence; stronger effect = higher value | B-score at 10 µM | 1.3% of 310,000 active | AID 2642;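 active = compounds whose thallium flux B-score, printed positive for inhibition, exceeds three library SD while starting fluorescence stays within three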;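 also: channel opened by potassium depolarization with thallium stimulus after 20 min compound exposure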
Kir21 block: Kir2.1 (mouse) channel inhibition. P35561. 0.85% of 310,000 active. B-score at 10 µM. HEK293-Kir2.1, FluxOR thallium flux fluorescence; stronger effect = lower value. AID 1672;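 active = fluorescence ratio B-score at or below minus 3 SD of library scores, with starting-brightness B-score within 2 SD, cut at about -4.2 in these data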;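 also: channel flux triggered by added potassium and thallium sulfate stimulus; B-score of peak minus minimum fluorescence over baseline after thallium stimulus; more negative B-score means stronger Kir2.1 block with less thallium influx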
Target sequence (P35561 whole entry, looked up): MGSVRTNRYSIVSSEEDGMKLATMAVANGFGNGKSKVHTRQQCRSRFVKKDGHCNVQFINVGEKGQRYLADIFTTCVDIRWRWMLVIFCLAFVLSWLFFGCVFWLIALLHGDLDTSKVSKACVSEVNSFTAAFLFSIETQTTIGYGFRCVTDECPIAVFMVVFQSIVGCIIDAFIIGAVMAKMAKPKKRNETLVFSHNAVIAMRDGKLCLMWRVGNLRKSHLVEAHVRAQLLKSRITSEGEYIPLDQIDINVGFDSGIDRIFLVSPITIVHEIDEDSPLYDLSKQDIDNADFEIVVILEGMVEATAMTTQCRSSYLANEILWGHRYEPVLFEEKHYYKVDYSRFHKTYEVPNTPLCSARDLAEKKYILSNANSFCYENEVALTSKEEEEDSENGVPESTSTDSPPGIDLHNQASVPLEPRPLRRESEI
hERG protect: compounds protecting human hERG from proarrhythmic drug block. Q12809. CHO-hERG, FluxOR thallium flux, dofetilide IC70 present. activation (rescue from dofetilide block), less the hit threshold, % at 10 µM. 0.51% of 310,000 active. AID 1511;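 active = activation above the mean of controls blocked by dofetilide plus 5 SD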;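 also: thallium influx through hERG after potassium depolarization seen as dye fluorescence rise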
KCNK9 inh: inhibitors of human KCNK9 two-pore domain potassium channel; Q9NPC2; HEK293 KCNK9, FluxOR thallium flux fluorescence; stronger effect = lower value; B-score at 10 µM; 1.2% of 310,000 active;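 active = ratio B-score over 3 SD below the library mean, with starting fluorescence within 5 SD of its mean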;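 also: negative B-score means less thallium flux so channel inhibition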
* = called active by the depositor.

`CCCCOc1ccc(CSCCNC(=S)Nc2ccccc2)cc1` gave KCNQ1 pot inactive, KCNK3 inh inactive, KCNQ1 inh inactive, Kir21 block -1.5, hERG protect 2 and KCNK9 inh inactive.
For O=C(CNS(=O)(=O)c1ccccc1)OCC(=O)c1c[nH]c2ccccc12 the results were KCNK3 inh inactive.
COc1ccccc1NC(C)C(=O)N/N=C/c1ccccc1OCc1cccc(Br)c1 (stereo unspecified) was read as KCNQ1 pot inactive, KCNK3 inh inactive, KCNQ1 inh inactive, Kir21 block 0.24, hERG protect -6 and KCNK9 inh -7.3*.
O=C(O)CC1(CC(=O)Nc2cc(C(F)(F)F)cc(C(F)(F)F)c2)CCCCC1 was read as KCNQ1 pot inactive, KCNK3 inh inactive, KCNQ1 inh 7*, Kir21 block -1.3, hERG protect -8 and KCNK9 inh inactive.
Screening CN(C)c1nc2c(c(=O)n(C)c(=O)n2C)n1Cc1ccccc1 returned KCNQ1 pot inactive, KCNK3 inh inactive, KCNQ1 inh inactive, Kir21 block -0.38, hERG protect -12 and KCNK9 inh inactive.
O=C(Nc1cccc(Cl)c1)Nc1nc(-c2ccc(Cl)cc2)cs1 was read as KCNQ1 pot inactive, KCNK3 inh inactive, KCNQ1 inh 8*, Kir21 block -1.2, hERG protect -8 and KCNK9 inh inactive.
`O=c1[nH]c(Cc2cccc(C(F)(F)F)c2)nc2ccccc12` gave KCNQ1 pot inactive, KCNK3 inh inactive, KCNQ1 inh inactive, Kir21 block 0.7, hERG protect -4 and KCNK9 inh inactive.
Screening COc1ccc(C)cc1Nc1nc(N)c2ccccc2n1 returned KCNQ1 pot inactive, KCNK3 inh inactive, KCNQ1 inh inactive, Kir21 block -4.9*, hERG protect -8 and KCNK9 inh inactive.
`CCOc1ccc(NC(=S)N2CCN(c3ccc(N4CCOCC4)nn3)CC2)cc1` gave KCNQ1 pot inactive, KCNK3 inh inactive, KCNQ1 inh inactive, Kir21 block -0.04, hERG protect -3 and KCNK9 inh inactive.
CCC1(c2ccc(Cl)cc2)NC(=S)N(c2ccccc2)N1 (stereo unspecified) was read as KCNQ1 pot 40*, KCNK3 inh inactive, KCNQ1 inh inactive, Kir21 block -0.07, hERG protect 49* and KCNK9 inh inactive.
For CCc1nc2nc(C)c(NS(=O)(=O)c3ccc(C)c(C)c3)c(=O)n2[nH]1 the results were KCNQ1 pot inactive, KCNK3 inh inactive, KCNQ1 inh inactive, Kir21 block -0.48, hERG protect -6 and KCNK9 inh inactive.
For COc1ccc(CN(C)C(C)C(=O)N(C)CC(=O)Nc2ccc(C)cc2)cc1F (stereo unspecified) the results were KCNK3 inh inactive.
COc1cc(OC)cc(C(=O)N[C@H](C(=O)Nc2cccc(S(=O)(=O)N3CCCC3)c2)C(C)C)c1 was read as KCNQ1 pot inactive, KCNK3 inh inactive, KCNQ1 inh inactive, Kir21 block 0.3, hERG protect -12 and KCNK9 inh inactive.
`Cc1cccc(NC(=O)CNC(=O)CN2C(=O)NC(C)(CCC(C)C)C2=O)c1C` (stereo unspecified) gave KCNK3 inh inactive.
For CN1CCS/C1=C/C=C1\SC(=S)N(CC(=O)O)C1=O the results were KCNQ1 pot inactive, KCNK3 inh inactive, KCNQ1 inh 14*, Kir21 block -12, hERG protect -32 and KCNK9 inh inactive.
For O=S(=O)(c1ccccc1)[C@@]1(c2ccccc2)C[C@@H]2ON=C(c3cccc(-c4ccccc4)c3)[C@@H]2C1 the results were KCNQ1 pot inactive, KCNK3 inh inactive, KCNQ1 inh inactive, Kir21 block 0.8, hERG protect -10 and KCNK9 inh inactive.
Screening O=C1CN=C(Nc2ccccc2Cl)N1Cc1ccc2c(c1)OCO2 returned KCNQ1 pot inactive, KCNK3 inh inactive, KCNQ1 inh inactive, Kir21 block -0.45, hERG protect -7 and KCNK9 inh inactive.
CN(Cc1cnccn1)Cc1nc(Cc2ccccc2F)no1 was read as KCNQ1 pot inactive, KCNK3 inh inactive, KCNQ1 inh inactive, Kir21 block -3.1, hERG protect 28* and KCNK9 inh inactive.
`CN1CCN(Cc2c(C(=O)N/N=C/c3cccc(Br)c3)nnn2-c2nonc2N)CC1` gave KCNQ1 pot inactive, KCNK3 inh inactive, KCNQ1 inh inactive, Kir21 block -1.8, hERG protect -12 and KCNK9 inh inactive.
For CC1C(C#N)=C(N)OC2=C1C(=O)CC(c1ccccc1)C2 (stereo unspecified) the results were KCNQ1 pot inactive, KCNK3 inh inactive, KCNQ1 inh inactive, Kir21 block 0.93, hERG protect -5 and KCNK9 inh inactive.
Cc1nn(-c2ccccc2)c(Cl)c1/C=N\NC(=O)c1cnccn1 was read as KCNQ1 pot inactive, KCNK3 inh inactive, KCNQ1 inh inactive, Kir21 block -0.16, hERG protect -10 and KCNK9 inh inactive.
For Cc1nc(Sc2nnnn2-c2ccccc2)c(C#N)c(C)c1C the results were KCNQ1 pot inactive, KCNK3 inh inactive, KCNQ1 inh inactive, Kir21 block -4.9*, hERG protect -10 and KCNK9 inh inactive.
Screening Cc1c(C(=O)OCC(=O)N2CC(=O)Nc3ccccc32)oc2ccc(Br)cc12 returned KCNQ1 pot inactive, KCNK3 inh inactive, KCNQ1 inh inactive, Kir21 block 0.21, hERG protect 7.2* and KCNK9 inh inactive.
Screening CC1CCCN(c2ccc(C(=O)Nc3ccc4c(c3)OCO4)cc2[N+](=O)[O-])C1 (stereo unspecified) returned KCNQ1 pot inactive, KCNK3 inh inactive, KCNQ1 inh 6*, Kir21 block -1.6, hERG protect -7 and KCNK9 inh inactive.
COc1ccc(Cl)cc1NC(=O)CC1S/C(=N/N=C2CCCCCC2)NC1=O (stereo unspecified) was read as KCNQ1 pot inactive, KCNK3 inh inactive, KCNQ1 inh inactive, Kir21 block 0.52, hERG protect -12 and KCNK9 inh inactive.
O=C(/C=C/c1ccccc1Cl)c1ccccc(=O)c1O was read as KCNQ1 pot 14*, KCNK3 inh inactive, KCNQ1 inh inactive, Kir21 block -0.96, hERG protect 16* and KCNK9 inh inactive.
`Clc1ccc(OCCn2ccnc2)c2ccccc12` gave KCNQ1 pot inactive, KCNK3 inh inactive, KCNQ1 inh 6*, Kir21 block -4, hERG protect -19 and KCNK9 inh inactive.
For COc1ccc(N2CCN(C(=O)c3cc(=O)c4ccc(C)cc4o3)CC2)cc1 the results were KCNQ1 pot inactive, KCNK3 inh inactive, KCNQ1 inh inactive, Kir21 block 0.38, hERG protect -2 and KCNK9 inh inactive.
